Laboratory results as given in ChEMBL document CHEMBL5724801, “EUbOPEN Chemogenomics Library - Multiplex” (2024).
Several values for one entry are separate records, joined by “and”; a condition that tells them apart may be missing. Equal values may be shown once.

Tested on: Fibroblast
Assay: Multiplex assay against human fibroblast
Assay type: toxicity, cell-based
How it was run: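 At seeding, live cells were stained with Hoechst33342, BioTracker Green Microtubule Cytoskeleton Dye, MitoTracker Red and Annexin V Alexa Fluor 680. After compound addition they were imaged on a CQ1 microscope at 37°C and 5% CO2, and CellPathfinder machine-learning gating sorted them into Hoechst high-intensity objects or normal cells, with normal cells further split into healthy, pyknosed or fragmented nuclei and pyknosed cells into mitotic or apoptotic. Tubulin, mitochondrial-mass and membrane-permeability phenotypes are given as per cents of cells with healthy nuclei.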

[1] = 12 h, 1 µM, compound concentration 1 uM
[2] = 12 h, 10 µM, compound concentration 10 uM
[3] = 24 h, 1 µM, compound concentration 1 uM
[4] = 24 h, 10 µM, compound concentration 10 uM
[5] = 48 h, 1 µM, compound concentration 1 uM
[6] = 48 h, 10 µM, compound concentration 10 uM

Cc1c(C(=O)NCCCN(C)C)sc2ncnc(Nc3ccc(F)cc3OC(C)CF)c12 (stereo not drawn)
Population Fragmented Nuclei (%) [1]: 17.37% and 8.18%
Population Healthy Nuclei (%) [1]: 51.64% and 79.93%
Population Hoechst High Intensity Objects (%) [1]: 0%
Population Membrane Permeable-Phenotype (%) [1]: 0.91% and 2.79%
Population Mitochondria Different-Phenotype (%) [1]: 15.45% and 13.95%
Population Mitotic Cells (%) [1]: 92.42% and 75%
Population Normal (%) [1]: 100%
Population Pyknosed Nuclei (%) [1]: 30.99% and 11.9%
Population Tubulin-Different-Phenotype (%) [1]: 30.91% and 38.14%
Total Cell Count [1]: 213 and 269
Population Apoptotic (%) [2]: 19.3% and 27.27%
Population Fragmented Nuclei (%) [2]: 12.69% and 4.88%
Population Healthy Nuclei (%) [2]: 43.46% and 60.98%
Population Hoechst High Intensity Objects (%) [2]: 0%
Population Membrane Permeable-Phenotype (%) [2]: 10.62% and 8%
Population Mitochondria Different-Phenotype (%) [2]: 35.4% and 21.45%
Population Mitotic Cells (%) [2]: 80.7% and 72.73%
Population Normal (%) [2]: 100%
Population Pyknosed Nuclei (%) [2]: 43.85% and 34.15%
Population Tubulin-Different-Phenotype (%) [2]: 46.9% and 77.82%
Total Cell Count [2]: 260 and 451
Population Fragmented Nuclei (%) [3]: 16.28% and 8.79%
Population Healthy Nuclei (%) [3]: 68.99% and 76.87%
Population Hoechst High Intensity Objects (%) [3]: 0%
Population Membrane Permeable-Phenotype (%) [3]: 2.25% and 3.81%
Population Mitochondria Different-Phenotype (%) [3]: 5.06% and 8.05%
Population Mitotic Cells (%) [3]: 94.74% and 72.73%
Population Normal (%) [3]: 100%
Population Pyknosed Nuclei (%) [3]: 14.73% and 14.33%
Population Tubulin-Different-Phenotype (%) [3]: 28.09% and 38.14%
Total Cell Count [3]: 258 and 307
Population Apoptotic (%) [4]: 33.11% and 50.51%
Population Fragmented Nuclei (%) [4]: 9.29% and 4.55%
Population Healthy Nuclei (%) [4]: 35.69% and 45.45%
Population Hoechst High Intensity Objects (%) [4]: 0%
Population Membrane Permeable-Phenotype (%) [4]: 13.54% and 11.11%
Population Mitochondria Different-Phenotype (%) [4]: 40.62% and 36.11%
Population Mitotic Cells (%) [4]: 66.89% and 49.49%
Population Normal (%) [4]: 100%
Population Pyknosed Nuclei (%) [4]: 55.02% and 50%
Population Tubulin-Different-Phenotype (%) [4]: 75% and 87.78%
Total Cell Count [4]: 269 and 396
Population Apoptotic (%) [5]: 28.57% and 61.54%
Population Fragmented Nuclei (%) [5]: 15.91% and 10.44%
Population Healthy Nuclei (%) [5]: 79.55% and 85.44%
Population Hoechst High Intensity Objects (%) [5]: 0%
Population Membrane Permeable-Phenotype (%) [5]: 0% and 7.04%
Population Mitochondria Different-Phenotype (%) [5]: 6.94% and 2.59%
Population Mitotic Cells (%) [5]: 71.43% and 38.46%
Population Normal (%) [5]: 100%
Population Pyknosed Nuclei (%) [5]: 4.55% and 4.11%
Population Tubulin-Different-Phenotype (%) [5]: 15.92% and 33.7%
Total Cell Count [5]: 308 and 316
Population Apoptotic (%) [6]: 51.69% and 82.89%
Population Fragmented Nuclei (%) [6]: 13.56% and 8.54%
Population Healthy Nuclei (%) [6]: 48.73% and 29.67%
Population Hoechst High Intensity Objects (%) [6]: 0%
Population Membrane Permeable-Phenotype (%) [6]: 14.78% and 17.81%
Population Mitochondria Different-Phenotype (%) [6]: 50.43% and 54.79%
Population Mitotic Cells (%) [6]: 48.31% and 17.11%
Population Normal (%) [6]: 100%
Population Pyknosed Nuclei (%) [6]: 37.71% and 61.79%
Population Tubulin-Different-Phenotype (%) [6]: 76.52% and 83.56%
Total Cell Count [6]: 236 and 246

Nc1nc(-c2ccco2)c2cnn(Cc3ccccc3F)c2n1
Population Apoptotic (%) [1]: 50% and 45%
Population Healthy Nuclei (%) [1]: 78% and 50%
Population Hoechst High Intensity Objects (%) [1]: 0% and 6%
Population Membrane Permeable-Phenotype (%) [1]: 1% and 2%
Population Mitochondria Different-Phenotype (%) [1]: 2% and 5%
Population Mitotic Cells (%) [1]: 50% and 54%
Population Normal (%) [1]: 99% and 93%
Population Pyknosed Nuclei (%) [1]: 11% and 17%
Population Tubulin-Different-Phenotype (%) [1]: 26% and 42%
Total Cell Count [1]: 189 and 144
Population Apoptotic (%) [2]: 54% and 47%
Population Fragmented Nuclei (%) [2]: 16% and 39%
Population Healthy Nuclei (%) [2]: 61% and 44%
Population Hoechst High Intensity Objects (%) [2]: 8% and 10%
Population Membrane Permeable-Phenotype (%) [2]: 0% and 5%
Population Mitochondria Different-Phenotype (%) [2]: 7% and 13%
Population Mitotic Cells (%) [2]: 45% and 52%
Population Normal (%) [2]: 91% and 89%
Population Pyknosed Nuclei (%) [2]: 21% and 16%
Population Tubulin-Different-Phenotype (%) [2]: 38% and 51%
Total Cell Count [2]: 123 and 147
Population Apoptotic (%) [3]: 50% and 56%
Population Healthy Nuclei (%) [3]: 82% and 53%
Population Hoechst High Intensity Objects (%) [3]: 0% and 6%
Population Membrane Permeable-Phenotype (%) [3]: 0% and 4%
Population Mitochondria Different-Phenotype (%) [3]: 2% and 5%
Population Mitotic Cells (%) [3]: 50% and 43%
Population Normal (%) [3]: 100% and 93%
Population Pyknosed Nuclei (%) [3]: 7% and 17%
Population Tubulin-Different-Phenotype (%) [3]: 24% and 37%
Total Cell Count [3]: 180 and 139
Population Apoptotic (%) [4]: 70% and 43%
Population Fragmented Nuclei (%) [4]: 19% and 43%
Population Healthy Nuclei (%) [4]: 66% and 44%
Population Hoechst High Intensity Objects (%) [4]: 6% and 8%
Population Mitochondria Different-Phenotype (%) [4]: 8% and 5%
Population Mitotic Cells (%) [4]: 29% and 56%
Population Normal (%) [4]: 93% and 91%
Population Pyknosed Nuclei (%) [4]: 14% and 11%
Population Tubulin-Different-Phenotype (%) [4]: 39% and 46%
Total Cell Count [4]: 127 and 147
Population Apoptotic (%) [5]: 45% and 57%
Population Fragmented Nuclei (%) [5]: 16% and 41%
Population Healthy Nuclei (%) [5]: 77% and 48%
Population Hoechst High Intensity Objects (%) [5]: 3% and 6%
Population Membrane Permeable-Phenotype (%) [5]: 2% and 4%
Population Mitochondria Different-Phenotype (%) [5]: 1% and 9%
Population Mitotic Cells (%) [5]: 54% and 42%
Population Normal (%) [5]: 96% and 93%
Population Pyknosed Nuclei (%) [5]: 6% and 10%
Population Tubulin-Different-Phenotype (%) [5]: 26% and 37%
Total Cell Count [5]: 182 and 147
Population Apoptotic (%) [6]: 80% and 50%
Population Fragmented Nuclei (%) [6]: 25% and 50%
Population Healthy Nuclei (%) [6]: 65% and 38%
Population Hoechst High Intensity Objects (%) [6]: 9% and 5%
Population Membrane Permeable-Phenotype (%) [6]: 0% and 16%
Population Mitochondria Different-Phenotype (%) [6]: 10%
Population Mitotic Cells (%) [6]: 20% and 50%
Population Normal (%) [6]: 90% and 94%
Population Pyknosed Nuclei (%) [6]: 9% and 10%
Population Tubulin-Different-Phenotype (%) [6]: 27% and 51%
Total Cell Count [6]: 115 and 155

CCn1c(-c2nonc2N)nc2c(C#CC(C)(C)O)ncc(OCC3CCCNC3)c21 (stereo not drawn)
Population Apoptotic (%) [1]: 9.09% and 27.03%
Population Fragmented Nuclei (%) [1]: 15.15% and 9.22%
Population Healthy Nuclei (%) [1]: 64.85% and 77.66%
Population Hoechst High Intensity Objects (%) [1]: 0%
Population Membrane Permeable-Phenotype (%) [1]: 4.67% and 1.83%
Population Mitochondria Different-Phenotype (%) [1]: 8.41% and 8.68%
Population Mitotic Cells (%) [1]: 90.91% and 72.97%
Population Normal (%) [1]: 100%
Population Pyknosed Nuclei (%) [1]: 20% and 13.12%
Population Tubulin-Different-Phenotype (%) [1]: 9.35% and 19.63%
Total Cell Count [1]: 165 and 282
Population Apoptotic (%) [2]: 13.33% and 12.2%
Population Fragmented Nuclei (%) [2]: 17.67% and 9.62%
Population Healthy Nuclei (%) [2]: 66.43% and 74.62%
Population Hoechst High Intensity Objects (%) [2]: 0%
Population Membrane Permeable-Phenotype (%) [2]: 6.91% and 2.06%
Population Mitochondria Different-Phenotype (%) [2]: 25% and 13.4%
Population Mitotic Cells (%) [2]: 86.67% and 87.8%
Population Normal (%) [2]: 100%
Population Pyknosed Nuclei (%) [2]: 15.9% and 15.77%
Population Tubulin-Different-Phenotype (%) [2]: 35.64% and 40.21%
Total Cell Count [2]: 283 and 260
Population Fragmented Nuclei (%) [3]: 14.1% and 7.45%
Population Healthy Nuclei (%) [3]: 73.08% and 80.78%
Population Hoechst High Intensity Objects (%) [3]: 0%
Population Membrane Permeable-Phenotype (%) [3]: 0.88% and 1.46%
Population Mitochondria Different-Phenotype (%) [3]: 5.26% and 11.65%
Population Mitotic Cells (%) [3]: 90% and 63.33%
Population Normal (%) [3]: 100%
Population Pyknosed Nuclei (%) [3]: 12.82% and 11.76%
Total Cell Count [3]: 156 and 255
Population Apoptotic (%) [4]: 7.41% and 9.09%
Population Fragmented Nuclei (%) [4]: 24.25% and 15.79%
Population Healthy Nuclei (%) [4]: 61.04% and 77.78%
Population Hoechst High Intensity Objects (%) [4]: 0%
Population Membrane Permeable-Phenotype (%) [4]: 1.79% and 2.26%
Population Mitotic Cells (%) [4]: 92.59% and 90.91%
Population Normal (%) [4]: 100%
Population Pyknosed Nuclei (%) [4]: 14.71% and 6.43%
Population Tubulin-Different-Phenotype (%) [4]: 40.18% and 33.08%
Total Cell Count [4]: 367 and 342
Population Apoptotic (%) [5]: 23.08% and 33.33%
Population Fragmented Nuclei (%) [5]: 5.03% and 4.44%
Population Healthy Nuclei (%) [5]: 86.79% and 87.1%
Population Hoechst High Intensity Objects (%) [5]: 0%
Population Membrane Permeable-Phenotype (%) [5]: 2.9% and 4.63%
Population Mitotic Cells (%) [5]: 76.92% and 66.67%
Population Normal (%) [5]: 100%
Population Pyknosed Nuclei (%) [5]: 8.18% and 8.47%
Total Cell Count [5]: 159 and 248
Population Apoptotic (%) [6]: 30% and 29.41%
Population Fragmented Nuclei (%) [6]: 21.53% and 21.32%
Population Healthy Nuclei (%) [6]: 69.97% and 74.37%
Population Hoechst High Intensity Objects (%) [6]: 0%
Population Membrane Permeable-Phenotype (%) [6]: 1.21% and 0.68%
Population Mitochondria Different-Phenotype (%) [6]: 8.91% and 1.71%
Population Mitotic Cells (%) [6]: 70% and 70.59%
Population Normal (%) [6]: 100%
Population Pyknosed Nuclei (%) [6]: 8.5% and 4.31%
Population Tubulin-Different-Phenotype (%) [6]: 29.55% and 33.11%
Total Cell Count [6]: 353 and 394
